Assays:
[1] = Percentage of maximum displacement of 1.0 nM [3H]NPY from rat brain membranes homogenates using 1.0 uM NPY to determine specific binding; type: cell membranes; conditions: Membrane
Summary of the method: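 Rat brain membranes (1.2–1.6 mg protein/mL) were incubated with 1.0 nM [3H]NPY and 10⁻³–10⁻⁷ M compound in duplicate. Buffer was pH 7.4 Krebs–Ringer bicarbonate/phosphate with BSA and bacitracin, at 25 °C for 90 min. Nonspecific binding was defined with 1.0 μM NPY, and results were filtered and counted by scintillation. The value is the maximal percentage of specific [3H]NPY binding displaced, from at least triplicate experiments.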

[2] = Concentration producing half maximal displacement of [3H]NPY specific binding from benextramine sensitive NPY binding sites in rat brain membranes; type: cell membranes
Summary of the method: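 Membranes from male Sprague–Dawley rat brain (250–300 g), 1.2–1.6 mg protein/mL, were incubated with 1.0 nM [3H]NPY and 10–12 concentrations (10⁻³–10⁻⁷ M) of compound. Incubation was in duplicate in Krebs–Ringer bicarbonate with 50 mM phosphate, 0.1% BSA and 0.05% bacitracin (pH 7.4), at 25 °C for 90 min. Nonspecific binding was set with 1 μM NPY. Bound ligand was collected on PEI-treated GF/A filters and counted by scintillation. Runs were done at least in triplicate, and averaged data were fit to a two-site competitive isotherm.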

[3] = organism: Rattus norvegicus; assay: Relative potency in displacing 1 nM [3H]NPY from benextramine-sensitive rat brain NPYsites

Row | Structure (SMILES) | maximal displacement of specific binding [1] [%] | IC50 [2] [µM] | Relative potency [3]
1 | COc1ccccc1CNCCCCCCNCCSSCCNCCCCCCNCc1ccccc1OC [BENEXTRAMINE] | 65 | 57.6 | 1
2 | N=C(N)N(CCCCCCNCC12C[C@H]3C[C@@H](C1)C[C@@H](C2)C3)CCSSCCN(CCCCCCNCC12C[C@H]3C[C@@H](C1)C[C@@H](C2)C3)C(=N)N | 68 | 15 | 3.8
3 | N=C(N)N(CCCCCCNCc1ccc2ccccc2c1)CCSSCCN(CCCCCCNCc1ccc2ccccc2c1)C(=N)N | 76 | 14.8 | 3.9
4 | c1ccc2cc(CNCCCCCCNCCCCCCNCCCCCCNCc3ccc4ccccc4c3)ccc2c1 | 75 | 48.3 | 1
5 | c1ccc2cc(CNCCCCCCNCCSSCCNCCCCCCNCc3ccc4ccccc4c3)ccc2c1 | 68 | 31.3 | 1.8
6 | N=C(N)N(CCCCCCNCc1ccc2ccccc2c1)CCCCCCN(CCCCCCNCc1ccc2ccccc2c1)C(=N)N | 72 | 18.4 | 2.6

— ChEMBL document CHEMBL1127829, “Nonpeptide peptidomimetic antagonists of the neuropeptide Y receptor: benextramine analogs with selectivity for the peripheral Y2 receptor” (J Med Chem, 1994)
